Activity calls are given as the source filed them.
Experiments:
[1] = biological target: T1, Lysophosphatidylserine lipase ABHD12 (Mus musculus) (UniProt Q99LR1); assay: Binding affinity to ABHD12 in mouse brain membrane proteome at 0.016 to 10 uM incubated for 45 mins by CuAAC fluorescence dependent gel-based competitive ABPP assay; assay type: cell membranes
T1 sequence (whole entry): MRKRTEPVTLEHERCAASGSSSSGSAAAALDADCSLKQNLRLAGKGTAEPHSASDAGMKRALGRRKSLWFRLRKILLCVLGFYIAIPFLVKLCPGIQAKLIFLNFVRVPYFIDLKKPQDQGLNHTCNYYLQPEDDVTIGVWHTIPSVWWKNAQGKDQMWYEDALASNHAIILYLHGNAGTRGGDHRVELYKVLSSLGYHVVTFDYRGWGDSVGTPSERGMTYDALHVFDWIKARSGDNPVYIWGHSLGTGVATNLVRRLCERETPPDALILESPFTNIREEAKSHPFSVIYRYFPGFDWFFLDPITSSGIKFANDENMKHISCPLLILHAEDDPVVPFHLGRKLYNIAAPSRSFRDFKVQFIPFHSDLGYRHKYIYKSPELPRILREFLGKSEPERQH
Method in brief: (§1)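 Mouse brain membrane proteome (1 mg/mL) preincubated with inhibitor for 45 min at 37 °C. Labelled with FP-Rh (1 μM) or JJH350 (2 μM) for 45 min at 37 °C. JJH350 samples were clicked to Rh-N3 (25 μM) by CuAAC for 60 min at room temperature. Read by 10% SDS-PAGE and in-gel fluorescence scanning. Band intensity taken relative to control (100%), and IC50 from log(inhibitor) vs normalized response.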

[2] = biological target: T2, Monoacylglycerol lipase ABHD6 (Mus musculus) (UniProt Q8R2Y0); assay: Binding affinity to ABHD6 in mouse brain membrane proteome at 0.016 to 10 uM incubated for 45 mins by CuAAC fluorescence dependent gel-based competitive ABPP assay; assay type: cell membranes; method in brief: as §1
T2 sequence (whole entry): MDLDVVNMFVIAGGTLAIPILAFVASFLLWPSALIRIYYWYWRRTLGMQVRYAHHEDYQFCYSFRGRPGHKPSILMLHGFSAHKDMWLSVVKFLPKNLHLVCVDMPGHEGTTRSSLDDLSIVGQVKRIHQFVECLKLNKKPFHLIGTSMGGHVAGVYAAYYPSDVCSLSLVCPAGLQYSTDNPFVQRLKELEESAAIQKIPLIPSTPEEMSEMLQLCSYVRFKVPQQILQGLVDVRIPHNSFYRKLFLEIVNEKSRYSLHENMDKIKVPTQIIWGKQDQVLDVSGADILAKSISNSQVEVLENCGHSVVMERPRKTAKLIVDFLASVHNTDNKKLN

[3] = biological target: T3, Lysophosphatidylserine lipase ABHD12 (Mus musculus, UniProt Q99LR1); assay: Inhibition of FP-Rh probe binding to ABHD12 in mouse brain membrane proteome incubated for 45 mins by CuAAC fluorescence dependent gel-based competitive ABPP assay; assay type: cell membranes; method in brief: as §1
T3 sequence (Q99LR1 whole entry): T1 sequence (whole entry)

[4] = biological target: T4, Lysophosphatidylserine lipase ABHD12 (Homo sapiens) (UniProt Q8N2K0); assay: Inhibition of ABHD12 in PMA-differentiated human THP1 cells assessed as increase in CCL3 production treated simultaneously with IFN-gamma/LPS for 24 hrs and measured 6 to 24 hrs after stimulation
T4 sequence (whole entry): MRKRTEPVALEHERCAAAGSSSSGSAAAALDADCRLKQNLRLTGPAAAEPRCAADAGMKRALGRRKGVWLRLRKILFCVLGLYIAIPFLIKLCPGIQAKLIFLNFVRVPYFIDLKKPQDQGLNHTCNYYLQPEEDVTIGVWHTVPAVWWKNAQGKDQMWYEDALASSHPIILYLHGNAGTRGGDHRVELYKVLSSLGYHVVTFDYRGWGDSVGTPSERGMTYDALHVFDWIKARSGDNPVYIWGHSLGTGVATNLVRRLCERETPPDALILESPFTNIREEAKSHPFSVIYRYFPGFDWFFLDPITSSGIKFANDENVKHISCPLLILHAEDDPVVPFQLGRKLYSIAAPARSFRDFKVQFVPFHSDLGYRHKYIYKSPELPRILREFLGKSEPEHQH
Method in brief: (§2)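 THP-1 cells grown in RPMI/10% FBS/0.05 mM 2-mercaptoethanol, plated 2.5×10^6 per well. Treated 24 h with 150 ng/mL PMA, washed, rested 24 h. Polarized to M1 with 20 ng/mL IFN-γ plus 10 pg/mL LPS for 24 h. Compound or DMSO (test 0.1–1 μM) present at every step. Media sampled 6 and 24 h after stimulation; cytokines by MSD V-Plex. Mean ± SEM, four biological experiments.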

[5] = Toxicity in mouse at 30 mg/kg, ip; assay type: organism-based; settings: in vivo
[6] = biological target: T4, Lysophosphatidylserine lipase ABHD12 (Homo sapiens); assay: Inhibition of ABHD12 in PMA-differentiated human THP1 cells assessed as increase in TNF-alpha production treated simultaneously with IFN-gamma/LPS for 24 hrs and measured 6 to 24 hrs after stimulation; method in brief: as §2
[7] = Drug level in mouse brain at 30 mg/kg, po; assay type: ADME, organism-based; settings: in vivo, read-out: Drug uptake
[8] = Toxicity in mouse at 30 mg/kg, po; assay type: organism-based; settings: in vivo
[9] = Drug level in mouse brain at 30 mg/kg, ip; assay type: ADME, organism-based; settings: in vivo, read-out: Drug uptake
[10] = biological target: T3, Lysophosphatidylserine lipase ABHD12; assay: Inhibition of JJH350 binding to ABHD12 in mouse brain membrane proteome incubated for 20 mins by CuAAC fluorescence dependent gel-based competitive ABPP assay; assay type: cell membranes
Method in brief: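 Brain membrane fraction (1 mg/mL; DPBS homogenate, 16,000 x g pellet) treated with inhibitor for 20 min at room temperature. JJH350 (2 μM) added for 45 min at 37 °C, then CuAAC with rhodamine-PEG3-azide, CuSO4, TBTA and TCEP for 1 h at room temperature. Run on 10% SDS-PAGE and read by in-gel fluorescence. ABHD12 band normalized to control-treated sample (100%); IC50 from log dose-response fit.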

[11] = Drug level in mouse peripheral regions at 30 mg/kg, po; assay type: ADME, organism-based; settings: in vivo, read-out: Drug uptake
[12] = system: THP-1; assay: Cytotoxicity against human THP1 cells assessed as effect on cell viability at 1 uM after 72 hrs by CellTiter-Glo assay; assay type: cell-based; settings: thp-1, 72 h
Method in brief: (§3)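 Cells seeded at 3,000 per well and left 24 h. Compounds then added at 0.1–10 μM final and incubated 72 h. Viability read by CellTiter-Glo luminescence and normalized to vehicle-treated controls.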

[13] = system: HT-1080; assay: Cytotoxicity against human HT1080 cells assessed as effect on cell viability at 1 uM after 72 hrs by CellTiter-Glo assay; assay type: cell-based; settings: ht-1080, 72 h; method in brief: as §3
[14] = biological target: T4, Lysophosphatidylserine lipase ABHD12 (Homo sapiens); assay: Inhibition of ABHD12 in PMA-differentiated human THP1 cells assessed as increase in IL-1beta production treated simultaneously with IFN-gamma/LPS for 24 hrs and measured 6 to 24 hrs after stimulation; method in brief: as §2
[15] = Drug level in mouse peripheral regions at 30 mg/kg, ip; assay type: ADME, organism-based; settings: in vivo, read-out: Drug uptake
[16] = biological target: T4, Lysophosphatidylserine lipase ABHD12 (Homo sapiens); assay: Inhibition of ABHD12 in PMA-differentiated human THP1 cells assessed as increase in CCL4 production treated simultaneously with IFN-gamma/LPS for 24 hrs and measured 6 to 24 hrs after stimulation; method in brief: as §2
[17] = system: T98G; assay: Cytotoxicity against human T98G cells assessed as effect on cell viability at 1 uM after 72 hrs by CellTiter-Glo assay; assay type: cell-based; method in brief: as §3
[18] = system: MDA-MB-231; assay: Cytotoxicity against human MDA-MB-231 cells assessed as effect on cell viability at 1 uM after 72 hrs by CellTiter-Glo assay; assay type: cell-based; settings: mda-mb-231, 72 h; method in brief: as §3

C#CCOc1ccc(N2CCN(C(=O)ON3C(=O)C4CN(C(=O)c5ccc(Oc6ccccc6)cc5)CCN4C3=O)CC2)cc1 (stereo not drawn)
0.4 µM: IC50 [3]
active: Activity [1] | Activity [2]

FC(F)(F)Oc1ccc(Oc2ccnc(N3CCC(NC(=S)Nc4cccnc4)CC3)c2Cl)c(Cl)c1
active: inhibition [4] Dose-dependent effect | inhibition [6] Dose-dependent effect | inhibition [14] Dose-dependent effect | inhibition [16] Dose-dependent effect
3 to 9 µM: concentration [7] | concentration [9] | concentration [11] | concentration [15]
Non-Toxic: Activity [5] | Activity [8] | Activity [12] | Activity [13] | Activity [17] | Activity [18]
0.011 µM: IC50 [10]

Reference: ChEMBL document CHEMBL4400528, “Discovery and Optimization of Selective and in Vivo Active Inhibitors of the Lysophosphatidylserine Lipase α/β-Hydrolase Domain-Containing 12 (ABHD12)” (J Med Chem, 2019)
